According to publication PMC4306503 (Bioconjugate Chemistry, 2014):
*1 amine or outer side, *2 acyl side, *3 side chain or, on linkers, in order; H or OH if unused. Where a SMILES comes first, the peptide text is derived from it. Side-chain parts run from the residue outwards. [ ]: non-standard residue; d: D form. The star is where a group is joined. X1 = COc1cc2c3cc1OCCOc1cc4c(cc1OC)Cc1cc5c(OC)cc1Cc1cc(c(OCc6cn(CCC(=O)*)nn6)cc1C4)OCCOc1cc(c(cc1OC)Cc1cc(c(OC)cc1C3)OCCO5)C2; Pteroyl = Nc1nc2ncc(CNc3ccc(C(=O)*)cc3)nc2c(=O)[nH]1; γGlu = O=C(O)[C@H](CCC(=O)[*:2])N[*:1]; AEEEA = NCCOCCOCCOCC(=O)O; StBu = CC(C)(C)S*

Experiments:
folate receptor (FR) = conditions: high affinity FR, 1:1 stoichiometry; cited from earlier work
[1] = target: reduced folate carrier (RFC); conditions: low affinity folate carrier RFC; cited from earlier work
[2] = at 300 K; cited from earlier work
[3] = target: folate binding protein (FBP) (Bos taurus, UniProt P02702); experiment: Hyperpolarized 129Xe NMR with folate binding protein; conditions: 30 μM FBP, 30 and 60 μM biosensor, acetate buffer pH 5.0 with and without 10% glycerol, incubated 30 min
Chain of folate binding protein (FBP) (P02702 20-241): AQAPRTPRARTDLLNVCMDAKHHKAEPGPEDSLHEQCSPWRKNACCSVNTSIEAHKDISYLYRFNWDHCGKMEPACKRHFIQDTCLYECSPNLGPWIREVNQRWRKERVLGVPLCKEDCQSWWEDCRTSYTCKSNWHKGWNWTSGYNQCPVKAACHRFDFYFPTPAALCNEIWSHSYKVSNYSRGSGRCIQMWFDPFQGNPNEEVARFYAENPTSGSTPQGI

KB (FR+) cells = experiment: MTT cell viability assay, KB cells; format: cell-based, human; conditions: 100 μM (highest concentration), 24 h incubation
Procedure, shortened: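 KB cells kept in RPMI-1640 (25 mM HEPES, 2 mM L-glutamine, 15% fetal calf serum, penicillin/streptomycin) and seeded at 25 000 per well overnight. Unlabelled test conjugate added in triplicate at final 0–100 μM for 24 h in the dark. Cells then DPBS-washed thrice and given MTT (5 mg/mL solution) for 3 h. Formazan was dissolved in DMSO and read at 540 nm. Viability is expressed as percent of untreated-control absorbance.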

[4] = Solubility in water after HPLC purification; format: physicochemical; conditions: after cleavage from solid support and reverse-phase HPLC purification

## CN1c2c(nc(N)[nH]c2=O)NCC1CNc1ccc(C(=O)N[C@@H](CCC(=O)O)C(=O)O)cc1 (stereo partly drawn) [5-methyltetrahydrofolate, 5-methyl tetrahydrofolate]
Folate receptor (FR)
  Kd: 100 to 1000 pM
[1]
  dissociation constant: micromolar

## [Xe] [129Xe]
[2]
  water solubility: 4.2 mM atm^–1

## COc1cc2c3cc1OCCOc1cc4c(cc1OC)Cc1cc5c(OC)cc1Cc1cc(c(OCc6cn(CCC(=O)N[C@@H](CCCCNC(=O)CC[C@H](NC(=O)c7ccc(NCc8cnc9nc(N)[nH]c(=O)c9n8)cc7)C(=O)O)C(=O)N[C@@H](CCCCN)C(=O)N[C@@H](CCCNC(=N)N)C(=O)N[C@@H](CCCCN)C(=O)N[C@@H](CCCNC(=N)N)C(=O)N[C@@H](CCCCN)C(=O)NCCOCCOCCOCC(=O)N[C@@H](CCCNC(=N)N)C(=O)N[C@@H](CCCCN)C(=O)N[C@@H](CSSC(C)(C)C)C(=O)N[C@@H](CCCNC(=N)N)C(N)=O)nn6)cc1C4)OCCOc1cc(c(cc1OC)Cc1cc(c(OC)cc1C3)OCCO5)C2 [compound 24] (X1-K([γGlu-Pteroyl])KRKRK[AEEEA]RKC(StBu)R-NH2)
[3]
  protein bound 129Xe NMR signal: no observable protein bound signal
KB (FR+) cells
  viability (maximum toxicity): 23%
[4]
  solubility in water: readily soluble in water
